Reference: ChEMBL document CHEMBL3526035, “Role of the intestinal peptide transporter PEPT1 in oseltamivir absorption: in vitro and in vivo studies” (Drug Metab Dispos, 2012)

How the values were obtained:
[1] = molecular target: T1, Solute carrier family 15 member 1 (Homo sapiens, UniProt P46059); test: Inhibition of human PEPT1 expressed in CHOK1 cells assessed as Gly-Sar uptake at 0.3 to 10 mM after 10 mins by HPLC coupled with radiodetection analysis; format: cell-based; details: cho-k1, 10 min, 10000 µM
T1 sequence (P46059 whole entry): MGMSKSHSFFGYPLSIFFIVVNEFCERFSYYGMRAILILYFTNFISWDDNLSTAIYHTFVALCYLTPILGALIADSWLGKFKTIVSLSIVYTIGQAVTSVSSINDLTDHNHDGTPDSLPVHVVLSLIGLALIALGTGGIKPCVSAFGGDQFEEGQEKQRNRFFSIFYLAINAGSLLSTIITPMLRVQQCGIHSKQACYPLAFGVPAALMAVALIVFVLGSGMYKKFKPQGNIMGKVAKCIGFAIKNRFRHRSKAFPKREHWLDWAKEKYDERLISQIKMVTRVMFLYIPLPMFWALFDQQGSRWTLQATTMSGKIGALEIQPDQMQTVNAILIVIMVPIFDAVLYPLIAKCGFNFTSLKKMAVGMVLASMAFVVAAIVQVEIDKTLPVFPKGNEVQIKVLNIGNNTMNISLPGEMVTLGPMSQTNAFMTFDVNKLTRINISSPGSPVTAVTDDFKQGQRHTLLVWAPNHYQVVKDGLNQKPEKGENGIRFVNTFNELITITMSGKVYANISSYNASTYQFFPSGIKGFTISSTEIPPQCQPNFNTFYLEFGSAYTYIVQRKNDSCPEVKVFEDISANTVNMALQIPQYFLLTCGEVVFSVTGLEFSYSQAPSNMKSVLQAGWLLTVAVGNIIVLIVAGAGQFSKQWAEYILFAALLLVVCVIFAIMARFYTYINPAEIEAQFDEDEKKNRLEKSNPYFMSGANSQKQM
Procedure, shortened: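 Competition assay in CHO-PEPT1 cells: 2 µM [3H]Gly-Sar with oseltamivir or oseltamivir carboxylate at 0.3–10 mM, 10 min at 37°C, pH 6, KH/MES buffer. Tyr-Phe 0.5 mM served as positive control. Intracellular radioactivity was measured per mg protein. Three independent experiments.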

[2] = AUC(0 to 6 hrs) in adult fed Sprague-Dawley rat at 30 mg/kg, po administered as water solution by HPLC-tandem mass spectrometry; format: ADME, organism-based; design: time < 6 hr, dose 30 mg/kg, route oral; details: plasma
Procedure, shortened: (§1)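 Sprague-Dawley males, 7-8 weeks, 243-283 g, jugular-cannulated, 3 days' recovery; fed (chow ad libitum). Single oral dose of 30 mg/kg (free base) at 10 ml/kg; 3 rats/group. Jugular blood taken at 0.25-24 h into K2EDTA with dichlorvos, kept on ice. Plasma analysed by validated LC-MS/MS (0.1-500 μg/l). Noncompartmental analysis; AUC by linear trapezoid, AUC0-∞ extrapolated using λz.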

[3] = AUC(0 to 24 hrs) in adult fed Sprague-Dawley rat at 30 mg/kg, po administered as water solution by HPLC-tandem mass spectrometry; format: ADME, organism-based; design: time < 24 hr, dose 30 mg/kg, route oral; details: plasma; procedure, shortened: as §1
[4] = Drug uptake in CHOK1 cells expressing human PEPT1 at 5 to 100 uM after 10 mins by HPLC coupled with radiodetection analysis; format: ADME, cell-based, Cricetulus griseus; details: chinese hamster, cho-k1, 10 min
[5] = AUC(0 to 6 hrs) in adult fed Sprague-Dawley rat at 30 mg/kg, po administered as solution in bovine milk by HPLC-tandem mass spectrometry; format: ADME, organism-based; design: time < 6 hr, dose 30 mg/kg, route oral; details: in vivo; procedure, shortened: as §1
[6] = AUC(0 to 24 hrs) in adult fed Sprague-Dawley rat at 30 mg/kg, po administered as solution in bovine milk by HPLC-tandem mass spectrometry; format: ADME, organism-based; design: time < 24 hr, dose 30 mg/kg, route oral; details: in vivo; procedure, shortened: as §1
[7] = Tmax in adult fed Sprague-Dawley rat at 30 mg/kg, po administered as 125 mM aqueous Gly-Sar solution by HPLC-tandem mass spectrometry; format: ADME, organism-based; design: dose 30 mg/kg, route oral; details: in vivo
Procedure, shortened: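 Cannulated adult male Sprague-Dawley rats with chow ad libitum, 3 per vehicle, were given oral 30 mg/kg (10 ml/kg). Plasma analysis was by HPLC-MS/MS, with Tmax taken graphically from concentration-time profiles.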

[8] = AUC(0 to 6 hrs) in adult fed Sprague-Dawley rat at 30 mg/kg, po administered as 125 mM aqueous Gly-Sar solution by HPLC-tandem mass spectrometry; format: ADME, organism-based; design: time < 6 hr, dose 30 mg/kg, route oral; details: plasma; procedure, shortened: as §1
[9] = Cmax in juvenile breast-fed Sprague-Dawley rat at 30 mg/kg, po administered as water solution by HPLC-tandem mass spectrometry; format: ADME, organism-based; design: dose 30 mg/kg, route oral; details: in vivo
Procedure, shortened: (§2)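 7-day-old Sprague-Dawley pups (9.7-18.9 g, both sexes), 15 per group. Given 30 mg/kg by oral gavage (10 ml/kg); breast-fed pups stayed with dams, fasted pups were removed 8 h before dosing. Blood taken by cardiac puncture under isoflurane at 0.25, 0.5, 1, 2 and 5 h, n=3 per time point (composite design). Dichlorvos-treated plasma assayed by LC-MS/MS; AUC0-5h by noncompartmental analysis.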

[10] = Tmax in juvenile breast-fed Sprague-Dawley rat at 30 mg/kg, po administered as water solution by HPLC-tandem mass spectrometry; format: ADME, organism-based; design: dose 30 mg/kg, route oral; details: in vivo
Procedure, shortened: (§3)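 Seven-day-old Sprague-Dawley pups, males and females, 15 per group, were gavaged with 30 mg/kg (10 ml/kg). Breast-fed pups stayed with their dams; fasted pups were removed from 8 h predose through 5 h. Cardiac blood was drawn under isoflurane at 0.25, 0.5, 1, 2 and 5 h (composite, n=3/time point), with dichlorvos added. Plasma was analyzed by HPLC-MS/MS and Tmax read graphically.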

[11] = AUC(0 to 5 hrs) in juvenile fasted Sprague-Dawley rat at 30 mg/kg, po administered as solution in bovine milk by HPLC-tandem mass spectrometry; format: ADME, organism-based; design: time < 5 hr, dose 30 mg/kg, route oral; details: in vivo; procedure, shortened: as §2
[12] = Cmax in juvenile fasted Sprague-Dawley rat at 30 mg/kg, po administered as 125 mM aqueous Gly-Sar solution by HPLC-tandem mass spectrometry; format: ADME, organism-based; design: dose 30 mg/kg, route oral; details: in vivo; procedure, shortened: as §2
[13] = Tmax in juvenile fasted Sprague-Dawley rat at 30 mg/kg, po administered as 125 mM aqueous Gly-Sar solution by HPLC-tandem mass spectrometry; format: ADME, organism-based; design: dose 30 mg/kg, route oral; details: in vivo; procedure, shortened: as §3
[14] = Cmax in healthy human at 150 mg, po administered as single dose by HPLC-tandem mass spectrometry under fasting conditions; format: ADME, organism-based; design: dose 150 mg, route oral; details: in vivo
Procedure, shortened: (§4)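 Open-label crossover in 18 healthy volunteers (9 male, 9 female, mean age 26). Each received marketed oseltamivir 150 mg orally, once fasted from midnight and once after a high-fat, high-calorie breakfast, with a 7-10 day washout. Plasma and urine collected over 0-72 h and analysed by HPLC-MS/MS. AUC and Cmax compared after log transformation.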

[15] = AUC(0 to 24 hrs) in healthy human at 150 mg, po administered as single dose by HPLC-tandem mass spectrometry under fasting conditions; format: ADME, organism-based; design: dose 150 mg, time < 24 hr, route oral; details: plasma; procedure, shortened: as §4
[16] = Renal clearance in healthy human at 150 mg, po administered as single dose by HPLC-tandem mass spectrometry under fasting conditions; format: ADME, organism-based, Kidney; details: in vivo
Procedure, shortened: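 Open-label crossover food-effect study in 18 healthy volunteers (9 male, 9 female, mean age 26). Each received a single 150 mg oral dose of the marketed formulation, once fasting from midnight and once after a high-fat, high-calorie breakfast, separated by a 7–10 day washout. Plasma and urine were collected over 0–72 h and assayed by HPLC-MS/MS for oseltamivir and carboxylate.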

[17] = Cmax in healthy human at 150 mg, po administered as single dose by HPLC-tandem mass spectrometry under fed conditions; format: ADME, organism-based; design: dose 150 mg, route oral; details: in vivo; procedure, shortened: as §4
[18] = Apparent oral clearance in healthy human at 150 mg, po administered as single dose by HPLC-tandem mass spectrometry under fed conditions; format: ADME, organism-based; details: in vivo; procedure, shortened: as §4

inhibition (INH) [1]	AUC(0-t) at 6 h [2]	AUC(0-t) at 24 h [3]	Drug uptake [4]	AUC(0-t) at 6 h [5]	AUC(0-t) at 24 h [6]	Tmax [7]	AUC(0-t) at 6 h [8]	Cmax [9]	Tmax [10]	AUC(0-t) at 5 h [11]	Cmax [12]	Tmax [13]	Cmax [14]	AUC(0-t) at 24 h [15]	CL renal [16]	Cmax [17]	CL/F [18]	Compound
Not Active	3540 ng·h/mL	5280 ng·h/mL	Active	4510 ng·h/mL	6330 ng·h/mL	1.42 h	2960 ng·h/mL	1500 ng/mL	5 h	9260 ng·h/mL	2710 ng/mL	2 h	551 ng/mL	5540 ng·h/mL	223 mL/min	441 ng/mL	385 mL/min	CCC(CC)O[C@@H]1C=C(C(=O)O)C[C@H](N)[C@H]1NC(C)=O [OSELTAMIVIR CARBOXYLATE]
Not Active	2200 ng·h/mL	2510 ng·h/mL	Active	2510 ng·h/mL	2800 ng·h/mL	0.66 h	2280 ng·h/mL	6140 ng/mL	1 h	26900 ng·h/mL	10400 ng/mL	0.5 h	124 ng/mL	238 ng·h/mL	340 mL/min	101 ng/mL	9540 mL/min	CCOC(=O)C1=C[C@@H](OC(CC)CC)[C@H](NC(C)=O)[C@@H](N)C1 [OSELTAMIVIR]
